Measured values: article PMC5554713 (ChemMedChem, 2017)

Assays:
[1] = target: T1, CaMKIIδ (Homo sapiens, UniProt Q13557); test: Radiometric kinase assay; type: biochemical
Procedure, shortened: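 Outsourced radiometric assay using conventional filter-binding, which directly measures kinase catalytic activity toward a specific substrate. Run as a concentration-dependent study.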

[2] = target: T1, CaMKIIδ; type: biochemical; conditions: read-out: inhibition of CaMKIIδ enzyme activity
[3] = target: β subtype of CaMKII; conditions: cited from earlier work; for kinase activity, β subtype of CaMKII: at 0.5 μM
[4] = system: δ subtype of CaMKII; conditions: cited from earlier work; for activity against δ subtype of CaMKII: at 1 μM; for inhibition of δ subtype of CaMKII: at 10 μM
[5] = target: α subtype of CaMKII; conditions: cited from earlier work; for kinase activity, α subtype of CaMKII: at 0.5 μM
[6] = system: β subtype of CaMKII; conditions: cited from earlier work; for activity against β subtype of CaMKII: at 1 μM; for inhibition of β subtype of CaMKII: at 10 μM
[7] = target: CaMKIIγ; conditions: at 0.5 μM; cited from earlier work
[8] = system: γ subtype of CaMKII; conditions: cited from earlier work; for activity against γ subtype of CaMKII: at 1 μM; for inhibition of γ subtype of CaMKII: at 10 μM
[9] = target: δ subtype of CaMKII; conditions: cited from earlier work; for kinase activity, δ subtype of CaMKII: at 0.5 μM
[10] = target: CaMKII; conditions: cited from earlier work
[11] = system: 300 kinases; conditions: at 0.5 μM; cited from earlier work

Row | Compound | IC50 [1] [nM] | IC50 for inhibition of CaMKIIδ enzyme activity ([1]; concentration-dependent study, radiometric assay) | inhibition at 50 µM [2] [%] | kinase activity, β subtype of CaMKII [3] [%] | activity against δ subtype of CaMKII [4] | inhibition of δ subtype of CaMKII [4] [%] | kinase activity, α subtype of CaMKII [5] [%] | activity against β subtype of CaMKII [6] | inhibition of β subtype of CaMKII [6] [%] | kinase activity, γ subtype of CaMKII [7] [%] | activity against γ subtype of CaMKII [8] | inhibition of γ subtype of CaMKII [8] [%] | kinase activity, δ subtype of CaMKII [9] [%] | Ki [10] [nM] | IC50 [10] [nM] | number of different kinases with more than 60 percent inhibition [11] [kinases] | number of different kinases with more than 80 percent inhibition [11] [kinases] | inhibition of kinase activity, β subtype of CaMKII ([3]; at 0.5 μM in the RBC study) | inhibition of kinase activity, α subtype of CaMKII ([5]; at 0.5 μM in the RBC study) | inhibition of kinase activity, δ subtype of CaMKII ([9]; at 0.5 μM in the RBC study)
1 | CCN(CC)CCCC(C)Nc1nc(/C=C/c2ccccc2)nc2cc(Cl)ccc12 (stereo not shown) [Compound 1, (E)-N4-(7-chloro-2-styrylquinazolin-4-yl)-N1,N1-diethylpentane-1,4-diamine] | ~5000 | single-digit micromolar | ≥ 50 | – | – | – | – | – | – | – | – | – | – | – | – | – | – | – | – | –
2 | CN([C@@H](Cc1ccc(OS(=O)(=O)c2cccc3cnccc23)cc1)C(=O)N1CCN(c2ccccc2)CC1)S(=O)(=O)c1cccc2cnccc12 [KN-62] | – | – | – | 90 | Neither compound showed activity | 9 | 90 | Neither compound showed activity | 22 | 90 | Neither compound showed activity | 13 | 90 | 900 | – | – | – | – | – | –
3 | COc1ccc(S(=O)(=O)N(CCO)c2ccccc2CN(C)CC=Cc2ccc(Cl)cc2)cc1 [KN-93] | – | – | – | 90 | Neither compound showed activity | 53 | 90 | Neither compound showed activity | 80 | 90 | Neither compound showed activity | 33 | 90 | 370 | 1000 to 4000 | – | – | – | – | –
4 | CN(C)S(=O)(=O)c1ccc2c(c1)/C(=C/c1cc3c([nH]1)CCCC3)C(=O)N2 [SU6656] | – | – | – | – | – | – | – | – | – | – | – | – | – | – | – | 38 | 19 | ~ 30% | ~ 30% | ~ 30%
